Laboratory results: ChEMBL document CHEMBL4513216, “Probing the Open Global Health Chemical Diversity Library for Multistage-Active Starting Points for Next-Generation Antimalarials” (ACS Infect Dis, 2020)

Assay: Toxicity liver stage against HepG2, at 10uM
Type: cell-based
Parameters: test concentration 10 uM, cell line HepG2-A16-CD81EGFP
Details: human, HepG2-A16-CD81EGFP cells; read-out: INHIBITION
Summary of the method: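 Uninfected HepG2-A16-CD81EGFP cells, 3 × 10^3 per well, 1536-well, plated on prespotted compound at 10 μM final, parasite-free screening media added to match infected plates; puromycin 10 μM positive, DMSO 0.5% negative; run in parallel with 48 h PbLuc assay at 37 °C, 5% CO2; viability by CellTiter-Glo luminescence, normalized to controls.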

SMILES | cytotoxicity at 10 µM [%]
Clc1ccc(-c2c[nH]c([C@@H]3COCCN3)n2)cc1 | -10.1
O=C(c1ccco1)N1C[C@H]2CCCN(C(=O)c3ccsc3)[C@H]2C1 | 8.36
CC(C)N(C)C(=O)C1=NOC2(CCN(C(=O)NCc3cccnc3)C2)C1 (stereo not given) | -3.75
COCC(=O)N1CCC(c2nc3ccc(-c4ccccc4)cn3n2)CC1 | -0.555
CCS(=O)(=O)Nc1ccn(Cc2cccc(Cl)c2)n1 | -4.49
CCC(C)c1noc(C2CCN(C(=O)c3cccs3)CC2)n1 (stereo not given) | -12.8
CC1CCc2nn(CCNC(=O)C3CCCC3)c(=O)cc2C1 (stereo not given) | 7.71
O=C(CCC(=O)N1CCc2ccccc2C1)c1cccs1 | -61.8
COc1ccc(NC(=O)N2CCN(CCSc3ccccc3)CC2)cc1 | 6.13
CC(C)c1cc(C(=O)N2Cc3ccccc3CC2C(=O)O)nn1C (stereo not given) | 7.97
CC1(C)COCCN1C(=O)Cc1csc(Cc2ccccn2)n1 | 3.31
CC(NCc1ccc(-c2ccc(F)cc2)o1)c1nnc2n1CCC2 (stereo not given) | -4.21
COCc1ccccc1CNC(=O)CNc1cccc(Cl)c1OC | 6.39
O=C(NCc1ccc2c(c1)OCO2)N1CCCC2(C1)OCCO2 | 3.07
COc1ccccc1COCC(O)CN(C)c1ccc(C)cc1C (stereo not given) | 9.6
O=C(NCCn1ccnc1)c1csc2c1CCCC2 | -1.34
Cc1cc(CNC(=O)CCc2ccc(S(N)(=O)=O)cc2)no1 | 7.81
O=C(Cn1cc(I)cn1)N1CCNC1=O | 1.53
CCn1c(CC2CCN(S(=O)(=O)Cc3ccccc3)CC2)nn(C)c1=O | -2.43
COc1ccc(OC)c(-c2nc(CN(C)Cc3nonc3C)c(C)o2)c1 | 13.5
CC(C)c1noc(Cn2ncc3ccccc3c2=O)n1 | -3.69
CN(CCO)C[C@@H]1CN(Cc2ccccc2C#N)C[C@@H]1CO | -0.951
Cn1cccc1C(=O)N1CCC(c2nccn2Cc2ccncc2)CC1 | -12

SMILES | cytotoxicity at 10 µM [%]
Cc1ccc(C#N)c(N2CC(C)(C)[C@@](C)(O)C2)n1 | 1.39
Cc1nc(N)ccc1CC1COc2ccccc2C1 (stereo not given) | 3.79
Cc1ccccc1OC1CCN(C(=O)CNC(=O)N(C)C)CC1 | 9.83
Cc1cc(C(=O)N2CCCCC2C)ccc1NC(=O)N1CCOCC1 (stereo not given) | 7.02
Cc1nc(CNC(=O)NCc2cccnc2N(C)C)cs1 | -2.15
CS(=O)(=O)NC1CCN(C(=O)NCc2ccccn2)CC1 | -5.04
COc1cccc(CN(C)CC(=O)NC2(C)CCS(=O)(=O)C2)c1 (stereo not given) | -2.3
O=C(NCCOc1ccc2c(c1)OCO2)N1CCCC(CO)C1 (stereo not given) | -22.3
Cc1cc(C)n(CC2CN(Cc3nc(C4CC4)no3)CCO2)n1 (stereo not given) | -5.13
CN(C)c1cc(CNC(=O)Nc2nnc(C3CC3)s2)ccn1 | -10.8
CC(C)COC(C)C(=O)NCc1ccc(F)cc1 (stereo not given) | -2.9
O=C(Cc1ccc2c(c1)OCCO2)N1CCCC(n2cncn2)C1 (stereo not given) | -7.85
O=C(NCc1cncc2c1CCN(Cc1ccccc1)C2)C1CC1 | 12.1
CS(=O)(=O)N1CCC2(CC1)COC(COc1ccccn1)C2 (stereo not given) | 5.63
CCS(=O)(=O)N1C[C@H]2CN(Cc3cccnc3)C(=O)[C@H]2C1 | -17.8
O=C(c1cnoc1)N1CCC[C@]2(C[C@H](Oc3ncccc3F)CO2)C1 | -10.2
NC(=O)COc1ccc(CNCc2cc(F)cc(F)c2)cc1 | -7.85
CS(=O)(=O)N1CC[C@H]2[C@H](C[C@@H](Cn3cncn3)N2CC2CC2)C1 | -6.25
CN1CC2(CCN(C(=O)Cc3ccccn3)CC2)OCC1=O | -3.39
CN(C)CC(=O)N1Cc2nnn(C)c2C(COCc2ccccn2)C1 (stereo not given) | 9.26
COCC(=O)N1CCC2(CCC2N(C)Cc2ccco2)CC1 (stereo not given) | 0.169
C[C@@H]1CN(S(C)(=O)=O)C[C@]12CCN(Cc1cccnc1)C2=O | 0.169
